Active and inactive are the calls of the source. The rule behind the calls is not given here.
Tests used:
[1] = target: Tyrosine-protein kinase Lck (Homo sapiens) (UniProt P06239); assay: Inhibition of recombinant full-length human LCK activated at 1 uM using KVEKIGEGTYGVVYK as substrate measured after 40 mins in presence of [gamma33P]ATP by scintillation counting method relative to control
[2] = target: Serine/threonine-protein kinase Nek3 (Homo sapiens) (UniProt P51956); assay: Inhibition of recombinant full-length human NEK3 at 1 uM using myelin basic protein as substrate measured after 40 mins in presence of [gamma33P]ATP by scintillation counting method relative to control
[3] = system: Fibroblast growth factor receptor 2 (Homo sapiens), P21802 [N549H]; assay: Inhibition of recombinant human FGFR2 N549H mutant (456 to 770 residues) at 1 uM using GGEEEEYFELVKKKK as substrate measured after 40 mins in presence of [gamma33P]ATP by scintillation counting method relative to control
[4] = target: Cyclin-dependent kinase 1/cyclin B1 (Homo sapiens) (UniProt P06493+P14635); assay: Inhibition of recombinant full-length human CDK1/cyclinB at 1 uM using Histone H1 as substrate measured after 40 mins in presence of [gamma33P]ATP by scintillation counting method relative to control; assay type: protein-complex assay
[5] = target: Serine/threonine-protein kinase 38-like (Homo sapiens) (UniProt Q9Y2H1); assay: Inhibition of recombinant human NDR2 (83 to end residues) at 1 uM using RSRSRSRSRSRSRSR as substrate measured after 120 mins in presence of [gamma33P]ATP by scintillation counting method relative to control
[6] = target: CDK6/cyclin D3 (Homo sapiens) (UniProt P30281+Q00534); assay: Inhibition of recombinant full-length human CDK6/cyclinD3 at 500 nM using histone H1 as substrate measured after 40 mins in presence of [gamma33P]ATP by scintillation counting method relative to control; assay type: protein-complex assay
Summary of the method: (§1)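 Percent inhibition of kinase activity at a single compound concentration, measured by the outsourced Eurofins KinaseProfiler panel. Values are the mean of two independent experiments.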

A549 [7] = assay: Antiproliferative activity against human A549 cells assessed as inhibition of cell viability after 72 hrs by CCK-8 assay; assay type: functional, cell-based; settings: A549, 72 h
Summary of the method: (§2)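 Cells kept at 37 °C, 5% CO2 in DMEM or RPMI-1640 with 10% FBS and 1% penicillin/streptomycin, then seeded at 3000 cells/well (adherent) or 10,000 cells/well (suspension). Exposed to a range of concentrations for 72 h. CCK-8 added for 1-4 h before reading A450. […] Three independent experiments.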

[8] = target: Mitogen-activated protein kinase 13 (Homo sapiens) (UniProt O15264); assay: Inhibition of recombinant full-length human SAPK4 at 1 uM using myelin basic protein as substrate measured after 40 mins in presence of [gamma33P]ATP by scintillation counting method relative to control
A549 [9] = assay: Downregulation of OCT4 in human A549 cells at 0.25 to 1 uM by Western blot analysis; assay type: functional, cell-based
[10] = target: PAS domain-containing serine/threonine-protein kinase (Homo sapiens) (UniProt Q96RG2); assay: Inhibition of recombinant human PASK (995 to end residues) at 1 uM using KKLNRTLSFAEPG as substrate measured after 40 mins in presence of [gamma33P]ATP by scintillation counting method relative to control
[11] = target: Receptor-type tyrosine-protein kinase FLT3 (Homo sapiens) (UniProt P36888); assay: Inhibition of recombinant human Flt3 (564 to end residues) at 1 uM using EAIYAAPFAKKK as substrate measured after 40 mins in presence of [gamma33P]ATP by scintillation counting method relative to control
[12] = target: Proto-oncogene tyrosine-protein kinase Src (Homo sapiens) (UniProt P12931); assay: Inhibition of recombinant full-length human cSRC at 1 uM using KVEKIGEGTYGVVYK as substrate measured after 40 mins in presence of [gamma33P]ATP by scintillation counting method relative to control
[13] = system: Serine/threonine-protein kinase Nek4 (Homo sapiens), P51957 [P225A]; assay: Inhibition of recombinant full-length human NEK4 P225A mutant at 1 uM using myelin basic protein as substrate measured after 40 mins in presence of [gamma33P]ATP by scintillation counting method relative to control
[14] = target: Dual specificity tyrosine-phosphorylation-regulated kinase 2 (Homo sapiens) (UniProt Q92630); assay: Inhibition of recombinant full-length human DYRK2 at 1 uM using casein as substrate measured after 40 mins in presence of [gamma33P]ATP by scintillation counting method relative to control
A549 [15] = assay: Induction of apoptosis in human A549 cells assessed as late apoptotic cells at 0.25 uM after 48 hrs by AnnexinV-FITC/PI staining-based flow cytometric analysis (reference value: 7.66%); assay type: functional
NCI-H1299 = assay: Induction of apoptosis in human H1299 cells assessed as early apoptotic cells at 1 uM after 48 hrs by AnnexinV-FITC/PI staining-based flow cytometric analysis (reference value: 0.248%); assay type: functional
[16] = target: Non-receptor tyrosine-protein kinase TYK2 (Homo sapiens) (UniProt P29597); assay: Inhibition of human TYK2 (875 to end residues) at 1 uM using GGMEDIYFEFMGGKKK as substrate measured after 40 mins in presence of [gamma33P]ATP by scintillation counting method relative to control; summary of the method: as §1
SiHa = assay: Antiproliferative activity against human SiHa cells assessed as inhibition of cell viability after 72 hrs by CCK-8 assay; assay type: functional, cell-based; summary of the method: as §2
[17] = target: Cyclin-dependent kinase 13/Cyclin-K (Homo sapiens) (UniProt Q14004+O75909); assay: Inhibition of human full length recombinant CDK13/cyclinK at 1 uM using RSRSRSRSRSRSRSR as substrate incubated for 120 mins in presence of [gamma-33P]ATP at by radiometric assay relative to control; assay type: protein-complex assay
[18] = target: Serine/threonine-protein kinase PAK 3 (Homo sapiens) (UniProt O75914); assay: Inhibition of recombinant full-length human PAK3 at 1 uM using RRRLSFAEPG as substrate measured after 40 mins in presence of [gamma33P]ATP by scintillation counting method relative to control
A549 [19] = assay: Induction of apoptosis in human A549 cells assessed as decrease in Bcl-2 protein expression at 0.25 to 1 uM after 24 hrs by Western blot analysis; assay type: functional, cell-based
Summary of the method: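 A549 or H1299 cells exposed to the indicated concentrations for 24 h. Protein extracts then immunoblotted for apoptosis-pathway proteins (Bcl2, Bim, cleaved caspase 3).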

[20] = target: Mitogen-activated protein kinase kinase kinase 5 (Homo sapiens) (UniProt Q99683); assay: Inhibition of recombinant human ASK1 (649 to 946 residues) at 1 uM using myelin basic protein as substrate measured after 40 mins in presence of [gamma33P]ATP by scintillation counting method relative to control
A549 [21] = assay: Inhibition of tumorsphere formation in human A549 cells assessed as decrease in number of spheres at 0.25 to 1 uM after 2 weeks by microscopic analysis; assay type: functional, cell-based

Chain of Fibroblast growth factor receptor 2 (Homo sapiens), P21802 [N549H] (P21802 whole entry N549H, the tested form may be a part): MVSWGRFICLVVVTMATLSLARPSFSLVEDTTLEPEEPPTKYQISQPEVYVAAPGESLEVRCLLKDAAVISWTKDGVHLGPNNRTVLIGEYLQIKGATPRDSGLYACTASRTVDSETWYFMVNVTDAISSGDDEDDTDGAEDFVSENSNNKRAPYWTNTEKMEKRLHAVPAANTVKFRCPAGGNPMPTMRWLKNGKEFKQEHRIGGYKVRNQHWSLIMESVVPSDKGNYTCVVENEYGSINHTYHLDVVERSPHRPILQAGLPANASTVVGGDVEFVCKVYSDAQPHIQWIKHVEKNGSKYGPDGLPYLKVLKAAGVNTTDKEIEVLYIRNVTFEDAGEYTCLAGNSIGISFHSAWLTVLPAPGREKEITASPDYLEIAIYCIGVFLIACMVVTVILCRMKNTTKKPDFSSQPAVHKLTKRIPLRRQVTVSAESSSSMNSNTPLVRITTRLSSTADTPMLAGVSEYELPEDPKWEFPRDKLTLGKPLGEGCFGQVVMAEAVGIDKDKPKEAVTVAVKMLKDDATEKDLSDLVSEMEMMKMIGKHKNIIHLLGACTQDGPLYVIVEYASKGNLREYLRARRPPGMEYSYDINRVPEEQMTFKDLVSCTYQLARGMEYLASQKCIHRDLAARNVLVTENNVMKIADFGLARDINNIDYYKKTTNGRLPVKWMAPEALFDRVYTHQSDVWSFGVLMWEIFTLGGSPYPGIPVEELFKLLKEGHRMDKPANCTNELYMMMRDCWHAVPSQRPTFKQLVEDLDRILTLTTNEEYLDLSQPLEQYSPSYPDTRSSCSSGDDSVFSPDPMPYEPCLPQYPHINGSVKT
Chain of Mitogen-activated protein kinase 13 (Homo sapiens) (O15264 whole entry): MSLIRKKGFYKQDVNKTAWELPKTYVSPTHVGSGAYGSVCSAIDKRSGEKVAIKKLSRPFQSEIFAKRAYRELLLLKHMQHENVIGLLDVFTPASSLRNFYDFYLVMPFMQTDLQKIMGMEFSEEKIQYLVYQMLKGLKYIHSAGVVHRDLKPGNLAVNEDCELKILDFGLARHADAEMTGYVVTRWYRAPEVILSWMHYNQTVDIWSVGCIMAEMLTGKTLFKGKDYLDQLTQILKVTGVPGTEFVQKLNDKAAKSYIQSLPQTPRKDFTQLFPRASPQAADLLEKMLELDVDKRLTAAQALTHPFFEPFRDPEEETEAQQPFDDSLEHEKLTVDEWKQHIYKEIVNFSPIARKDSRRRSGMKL
Chain of PAS domain-containing serine/threonine-protein kinase (Homo sapiens) (Q96RG2 whole entry, the tested form may be a part): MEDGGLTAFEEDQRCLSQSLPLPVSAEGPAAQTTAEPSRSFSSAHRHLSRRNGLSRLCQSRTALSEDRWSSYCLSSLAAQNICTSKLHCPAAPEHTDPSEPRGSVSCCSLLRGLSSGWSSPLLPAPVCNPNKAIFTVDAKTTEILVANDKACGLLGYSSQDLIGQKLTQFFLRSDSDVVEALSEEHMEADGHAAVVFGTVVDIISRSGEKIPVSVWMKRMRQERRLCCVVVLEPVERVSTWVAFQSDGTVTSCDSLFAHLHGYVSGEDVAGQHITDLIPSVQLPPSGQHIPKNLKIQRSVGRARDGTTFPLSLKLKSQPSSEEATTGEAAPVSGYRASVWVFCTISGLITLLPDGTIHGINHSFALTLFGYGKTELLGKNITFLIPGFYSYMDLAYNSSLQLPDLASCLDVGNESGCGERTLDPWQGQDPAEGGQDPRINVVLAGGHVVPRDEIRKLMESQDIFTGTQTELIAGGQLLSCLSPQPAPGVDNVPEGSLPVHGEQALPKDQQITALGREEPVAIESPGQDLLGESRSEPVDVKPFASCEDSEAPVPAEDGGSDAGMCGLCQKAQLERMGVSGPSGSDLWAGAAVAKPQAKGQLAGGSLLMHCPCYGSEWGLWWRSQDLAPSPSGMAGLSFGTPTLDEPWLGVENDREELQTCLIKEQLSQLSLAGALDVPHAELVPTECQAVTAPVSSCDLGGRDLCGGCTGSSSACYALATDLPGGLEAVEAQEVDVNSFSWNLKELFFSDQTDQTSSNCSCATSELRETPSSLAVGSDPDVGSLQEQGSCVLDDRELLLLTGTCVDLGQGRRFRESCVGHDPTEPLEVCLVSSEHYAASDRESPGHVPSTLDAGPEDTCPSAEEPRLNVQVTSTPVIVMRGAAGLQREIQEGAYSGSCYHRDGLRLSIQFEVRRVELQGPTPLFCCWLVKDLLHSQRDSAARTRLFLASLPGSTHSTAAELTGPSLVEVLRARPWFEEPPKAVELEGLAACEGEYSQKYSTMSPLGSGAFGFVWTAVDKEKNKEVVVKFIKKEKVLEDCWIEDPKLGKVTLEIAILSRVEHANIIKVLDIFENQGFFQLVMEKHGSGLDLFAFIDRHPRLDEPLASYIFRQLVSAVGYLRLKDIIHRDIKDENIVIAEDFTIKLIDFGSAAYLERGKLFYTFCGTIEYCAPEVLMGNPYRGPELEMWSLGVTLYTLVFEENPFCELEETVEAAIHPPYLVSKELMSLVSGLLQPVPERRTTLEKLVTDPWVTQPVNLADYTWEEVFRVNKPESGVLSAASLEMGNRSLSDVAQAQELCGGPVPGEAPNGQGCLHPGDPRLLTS
Chain of Cyclin-dependent kinase 13/Cyclin-K (Homo sapiens) (O75909 whole entry, looked up): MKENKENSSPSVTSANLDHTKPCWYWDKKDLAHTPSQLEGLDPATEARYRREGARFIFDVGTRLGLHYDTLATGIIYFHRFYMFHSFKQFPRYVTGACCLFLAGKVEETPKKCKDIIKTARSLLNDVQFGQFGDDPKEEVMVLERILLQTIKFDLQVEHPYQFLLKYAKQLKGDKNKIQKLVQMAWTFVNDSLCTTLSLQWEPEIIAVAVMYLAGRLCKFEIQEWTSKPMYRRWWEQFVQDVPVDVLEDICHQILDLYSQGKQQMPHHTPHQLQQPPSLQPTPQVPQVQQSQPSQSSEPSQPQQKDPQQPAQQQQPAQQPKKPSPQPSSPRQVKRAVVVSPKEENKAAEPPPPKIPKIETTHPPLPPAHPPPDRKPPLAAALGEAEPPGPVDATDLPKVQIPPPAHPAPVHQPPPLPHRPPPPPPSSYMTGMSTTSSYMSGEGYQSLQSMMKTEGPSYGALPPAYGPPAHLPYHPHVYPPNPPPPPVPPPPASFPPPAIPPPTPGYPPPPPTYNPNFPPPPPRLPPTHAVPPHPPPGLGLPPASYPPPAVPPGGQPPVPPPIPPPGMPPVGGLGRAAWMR
Chain of Cyclin-dependent kinase 13/Cyclin-K (Homo sapiens) (Q14004 whole entry, looked up): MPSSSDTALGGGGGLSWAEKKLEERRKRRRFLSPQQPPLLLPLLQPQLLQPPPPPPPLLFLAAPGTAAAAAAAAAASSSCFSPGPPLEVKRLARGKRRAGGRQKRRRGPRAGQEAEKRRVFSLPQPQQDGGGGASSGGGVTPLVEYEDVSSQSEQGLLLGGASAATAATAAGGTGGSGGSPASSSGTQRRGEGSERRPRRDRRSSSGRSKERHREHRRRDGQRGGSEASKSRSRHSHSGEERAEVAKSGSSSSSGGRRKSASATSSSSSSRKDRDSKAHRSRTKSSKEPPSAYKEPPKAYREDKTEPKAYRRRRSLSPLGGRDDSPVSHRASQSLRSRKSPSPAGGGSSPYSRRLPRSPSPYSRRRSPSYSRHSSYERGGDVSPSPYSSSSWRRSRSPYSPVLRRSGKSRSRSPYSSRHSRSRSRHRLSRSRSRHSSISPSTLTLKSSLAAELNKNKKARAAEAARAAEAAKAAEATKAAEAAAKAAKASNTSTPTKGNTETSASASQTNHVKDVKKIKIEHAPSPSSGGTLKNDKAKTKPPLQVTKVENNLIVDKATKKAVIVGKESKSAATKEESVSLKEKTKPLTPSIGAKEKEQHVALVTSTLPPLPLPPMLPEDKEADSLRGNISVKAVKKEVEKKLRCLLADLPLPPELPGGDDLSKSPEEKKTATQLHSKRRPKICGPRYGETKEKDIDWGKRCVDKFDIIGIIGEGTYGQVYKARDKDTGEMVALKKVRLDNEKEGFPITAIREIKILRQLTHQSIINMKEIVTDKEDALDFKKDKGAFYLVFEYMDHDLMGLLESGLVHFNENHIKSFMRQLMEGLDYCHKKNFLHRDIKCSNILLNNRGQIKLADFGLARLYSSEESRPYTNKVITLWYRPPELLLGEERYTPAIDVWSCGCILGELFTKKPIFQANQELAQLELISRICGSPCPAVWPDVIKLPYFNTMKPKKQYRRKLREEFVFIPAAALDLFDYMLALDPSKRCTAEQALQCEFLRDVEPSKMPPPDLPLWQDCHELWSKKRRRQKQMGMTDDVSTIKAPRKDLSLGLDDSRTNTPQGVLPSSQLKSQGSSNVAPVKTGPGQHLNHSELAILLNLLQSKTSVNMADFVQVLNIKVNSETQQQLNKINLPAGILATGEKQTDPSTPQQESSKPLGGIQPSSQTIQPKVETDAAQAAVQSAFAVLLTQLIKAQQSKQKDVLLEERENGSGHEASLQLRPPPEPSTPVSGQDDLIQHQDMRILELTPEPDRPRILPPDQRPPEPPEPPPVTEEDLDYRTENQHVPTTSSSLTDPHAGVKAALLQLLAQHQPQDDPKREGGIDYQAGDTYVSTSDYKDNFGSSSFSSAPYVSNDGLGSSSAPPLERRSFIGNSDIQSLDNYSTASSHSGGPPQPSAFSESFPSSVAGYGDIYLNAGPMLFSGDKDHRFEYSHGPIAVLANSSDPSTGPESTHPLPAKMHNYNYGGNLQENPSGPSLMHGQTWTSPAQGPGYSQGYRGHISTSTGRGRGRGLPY
Chain of Serine/threonine-protein kinase 38-like (Homo sapiens) (Q9Y2H1 2-464 limits assumed): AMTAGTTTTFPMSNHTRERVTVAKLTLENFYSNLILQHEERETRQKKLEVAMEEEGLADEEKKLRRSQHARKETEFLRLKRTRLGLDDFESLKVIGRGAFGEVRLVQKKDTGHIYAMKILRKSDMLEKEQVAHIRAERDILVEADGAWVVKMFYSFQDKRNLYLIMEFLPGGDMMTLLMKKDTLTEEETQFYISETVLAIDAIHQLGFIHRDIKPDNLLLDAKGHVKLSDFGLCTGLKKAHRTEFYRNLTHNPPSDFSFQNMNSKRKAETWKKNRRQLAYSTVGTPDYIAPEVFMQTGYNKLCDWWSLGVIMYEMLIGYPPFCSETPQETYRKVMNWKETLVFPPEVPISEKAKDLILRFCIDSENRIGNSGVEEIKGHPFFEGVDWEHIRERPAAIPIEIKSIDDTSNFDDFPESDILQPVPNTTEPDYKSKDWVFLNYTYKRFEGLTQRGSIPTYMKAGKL

CN(C)C(=O)c1cc2cnc(Nc3ccc(NC(=O)CCCCCCCN=C=S)cc3)nc2n1C1CCCC1
inhibition [1]: 26%
inhibition [2]: 19%
inhibition [3]: 76%
inhibition [4]: 58%
inhibition [5]: 20%
inhibition [6]: 48%
IC50 (A549 [7]): 450 nM
inhibition [8]: 10%
Activity (A549 [9]): Active
inhibition [10]: 6%
inhibition [11]: 66%
inhibition [12]: 35%
inhibition [13]: 63%
inhibition [14]: -1%
Activity (A549 [15]): 14.5%
Activity (NCI-H1299): 2.28%
inhibition [16]: 4%
IC50 (SiHa): 1810 nM
inhibition [17]: 26%
inhibition [18]: 2%
Activity (A549 [19]): Active
inhibition [20]: -7%
Activity (A549 [21]): Active

Source: ChEMBL document CHEMBL4376814, “Novel cyclin-dependent kinase 9 (CDK9) inhibitor with suppression of cancer stemness activity against non-small-cell lung cancer” (Eur J Med Chem, 2019)
